The text below walks through data of ChEMBL document CHEMBL4257503, “N-Acetyl-3-aminopyrazoles block the non-canonical NF-kB cascade by selectively inhibiting NIK” (Medchemcomm, 2018).

Series [1] deals with T1, Inhibitor of nuclear factor kappa-B kinase subunit beta (Homo sapiens, UniProt O14920).
T1 sequence (O14920 whole entry): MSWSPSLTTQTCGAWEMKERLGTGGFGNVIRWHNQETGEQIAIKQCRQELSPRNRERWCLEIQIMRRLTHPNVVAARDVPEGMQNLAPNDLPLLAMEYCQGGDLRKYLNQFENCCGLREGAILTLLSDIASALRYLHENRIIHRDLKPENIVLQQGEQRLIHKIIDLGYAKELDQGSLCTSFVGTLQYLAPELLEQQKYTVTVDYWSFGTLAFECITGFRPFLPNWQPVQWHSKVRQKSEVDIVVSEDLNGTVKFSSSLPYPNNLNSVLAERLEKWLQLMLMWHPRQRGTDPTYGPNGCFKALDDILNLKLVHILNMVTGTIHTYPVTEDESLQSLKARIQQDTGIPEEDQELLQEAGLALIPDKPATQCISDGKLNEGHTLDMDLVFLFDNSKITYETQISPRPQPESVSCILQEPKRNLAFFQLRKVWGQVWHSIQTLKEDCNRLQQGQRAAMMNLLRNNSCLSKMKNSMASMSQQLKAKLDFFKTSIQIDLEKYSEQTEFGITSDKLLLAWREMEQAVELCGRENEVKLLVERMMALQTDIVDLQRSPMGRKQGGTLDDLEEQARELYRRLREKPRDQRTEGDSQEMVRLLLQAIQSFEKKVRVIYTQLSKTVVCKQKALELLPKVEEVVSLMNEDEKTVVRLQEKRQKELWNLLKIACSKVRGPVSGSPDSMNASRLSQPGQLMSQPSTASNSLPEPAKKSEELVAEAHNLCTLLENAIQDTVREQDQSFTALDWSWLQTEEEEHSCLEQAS
As to the kind of experiment: Inhibition of recombinant human full-length N-terminal GST-fused/His6-tagged IKKbeta (M1 to S756 residues) expressed in Sf9 insect cells using ERLLDDRHDSGLDSMKDEE peptide as substrate measured after 60 mins by ADP-Glo kinase assay.

The target in series [2] is T2, Inhibitor of nuclear factor kappa-B kinase subunit epsilon (Homo sapiens, UniProt Q14164).
T2 sequence (Q14164 whole entry): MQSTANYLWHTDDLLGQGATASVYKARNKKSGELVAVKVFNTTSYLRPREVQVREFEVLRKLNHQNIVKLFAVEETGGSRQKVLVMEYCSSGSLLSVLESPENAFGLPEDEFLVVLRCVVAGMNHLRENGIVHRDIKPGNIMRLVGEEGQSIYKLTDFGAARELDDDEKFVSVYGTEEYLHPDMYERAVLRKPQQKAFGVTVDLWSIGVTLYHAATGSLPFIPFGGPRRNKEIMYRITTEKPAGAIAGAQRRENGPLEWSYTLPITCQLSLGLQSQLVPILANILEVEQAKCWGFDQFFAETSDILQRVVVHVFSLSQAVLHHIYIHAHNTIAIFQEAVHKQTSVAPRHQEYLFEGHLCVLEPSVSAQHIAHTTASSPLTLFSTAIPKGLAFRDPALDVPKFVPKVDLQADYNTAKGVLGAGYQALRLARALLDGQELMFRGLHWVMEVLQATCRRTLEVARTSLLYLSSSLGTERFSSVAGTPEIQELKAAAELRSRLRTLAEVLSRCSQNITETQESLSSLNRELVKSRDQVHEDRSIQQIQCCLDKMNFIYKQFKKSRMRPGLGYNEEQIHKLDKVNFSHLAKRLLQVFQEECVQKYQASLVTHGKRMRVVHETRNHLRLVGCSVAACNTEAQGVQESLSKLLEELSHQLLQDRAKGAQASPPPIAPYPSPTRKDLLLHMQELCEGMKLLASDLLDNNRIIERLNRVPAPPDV
As to the kind of experiment: Inhibition of recombinant human full-length N-terminal GST-fused/His6-tagged IKKepsilon (M1 to V716 residues) expressed in Sf9 insect cells using ERLLDDRHDSGLDSMKDEE peptide as substrate measured after 60 mins by ADP-Glo kinase assay.

The target of series [3] is T3, Mitogen-activated protein kinase kinase kinase 14 (Homo sapiens, UniProt Q99558). As to the kind of experiment: Inhibition of recombinant human full-length N-terminal GST-fused/His6-tagged NIK (M1 to P947 residues) expressed in Sf9 insect cells using AKDVDQGSLCTSFVGTLQY peptide as substrate measured after 60 mins by ADP-Glo kinase assay.
Target sequence in this assay (Q99558 whole entry, the tested form may be a part): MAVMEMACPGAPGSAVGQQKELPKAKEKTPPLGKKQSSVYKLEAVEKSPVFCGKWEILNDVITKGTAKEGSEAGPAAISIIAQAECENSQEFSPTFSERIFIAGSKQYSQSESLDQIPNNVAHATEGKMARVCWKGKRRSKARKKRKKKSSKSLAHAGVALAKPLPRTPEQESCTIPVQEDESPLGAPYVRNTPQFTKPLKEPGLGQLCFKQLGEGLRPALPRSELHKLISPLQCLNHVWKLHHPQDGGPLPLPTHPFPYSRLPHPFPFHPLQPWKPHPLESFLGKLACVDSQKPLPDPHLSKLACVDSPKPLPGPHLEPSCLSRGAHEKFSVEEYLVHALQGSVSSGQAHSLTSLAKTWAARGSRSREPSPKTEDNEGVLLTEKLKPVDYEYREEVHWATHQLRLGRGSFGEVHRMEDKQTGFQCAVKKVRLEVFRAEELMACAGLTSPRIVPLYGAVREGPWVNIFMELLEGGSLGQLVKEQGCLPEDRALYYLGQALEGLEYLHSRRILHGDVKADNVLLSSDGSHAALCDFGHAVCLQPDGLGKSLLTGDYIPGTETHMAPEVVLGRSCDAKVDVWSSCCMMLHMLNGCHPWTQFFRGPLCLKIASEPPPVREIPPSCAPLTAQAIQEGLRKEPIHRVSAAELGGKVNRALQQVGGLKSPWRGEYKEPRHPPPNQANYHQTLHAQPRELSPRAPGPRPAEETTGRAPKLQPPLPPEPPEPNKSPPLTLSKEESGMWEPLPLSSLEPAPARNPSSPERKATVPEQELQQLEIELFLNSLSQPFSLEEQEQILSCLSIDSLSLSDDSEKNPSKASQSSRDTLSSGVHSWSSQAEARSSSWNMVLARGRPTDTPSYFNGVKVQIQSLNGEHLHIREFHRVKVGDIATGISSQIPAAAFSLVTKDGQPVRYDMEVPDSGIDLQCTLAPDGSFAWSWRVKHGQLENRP
The target in series [4] is T4, Inhibitor of nuclear factor kappa-B kinase subunit alpha (Homo sapiens, UniProt O15111).
T4 sequence (O15111 whole entry): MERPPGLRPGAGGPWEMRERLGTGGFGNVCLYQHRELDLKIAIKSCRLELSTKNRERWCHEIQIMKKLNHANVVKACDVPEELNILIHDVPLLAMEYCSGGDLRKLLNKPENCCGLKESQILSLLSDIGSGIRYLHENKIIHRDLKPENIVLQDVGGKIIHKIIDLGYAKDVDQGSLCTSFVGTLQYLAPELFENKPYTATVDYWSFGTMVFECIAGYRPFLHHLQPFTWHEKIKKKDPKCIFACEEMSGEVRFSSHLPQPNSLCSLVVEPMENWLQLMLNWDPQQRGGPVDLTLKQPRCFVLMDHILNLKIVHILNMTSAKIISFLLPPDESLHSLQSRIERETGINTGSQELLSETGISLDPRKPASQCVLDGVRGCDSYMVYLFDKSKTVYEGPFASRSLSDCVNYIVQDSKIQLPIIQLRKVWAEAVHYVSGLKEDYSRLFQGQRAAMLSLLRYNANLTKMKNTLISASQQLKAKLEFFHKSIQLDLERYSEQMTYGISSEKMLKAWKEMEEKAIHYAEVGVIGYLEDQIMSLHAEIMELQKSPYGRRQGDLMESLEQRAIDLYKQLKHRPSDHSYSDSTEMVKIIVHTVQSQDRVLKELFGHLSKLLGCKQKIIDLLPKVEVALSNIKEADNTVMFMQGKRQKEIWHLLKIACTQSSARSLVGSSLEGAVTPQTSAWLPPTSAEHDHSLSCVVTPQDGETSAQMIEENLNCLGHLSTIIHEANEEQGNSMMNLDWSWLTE
The series is described as follows: Inhibition of recombinant full length human His-tagged IKKalpha expressed in baculovirus expression system using ERLLDDRHDSGLDSMKDEE peptide as substrate measured after 60 mins by ADP-Glo kinase assay. In a few lines: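 Recombinant human IKKα, peptide substrate 100 µM, enzyme 8 ng/µL, ATP 1 µM in Tris-HCl pH 7.5 buffer with MgCl2, MnCl2, DTT, Na3VO4, BSA; 25°C, 60 min; ADP-Glo luminescence. Ten concentrations 0.005–100 µM; IC50 by nonlinear regression; means ± SD of three independent experiments.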

Series [5] has as its target T3, Mitogen-activated protein kinase kinase kinase 14. The series is described as follows: Inhibition of NIK-induced NFkappaB activation in human EJM cells at 100 uM after 6 hrs by dual luciferase reporter gene assay relative to control. The class given is cell-based. The procedure, abridged: (§1)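 Cells were nucleofected with the pGL4.32 NF-κB-RE firefly luciferase and pGL4.74 TK-Renilla plasmids (3 µg, 10:1 ratio) and cultured for 24 h at 37 °C. Compound (10, 25, 50 or 100 µM) was then added for 6 h. Firefly luminescence was normalised to Renilla from the same sample and expressed as % of vehicle control. Means ± SD of three independent experiments.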
Target sequence in this assay (Q99558 whole entry, looked up, the tested form may be a part): as the sequence (Q99558 whole entry, the tested form may be a part) above

In series [6] the test system is MDA-MB-231. As to the kind of experiment: Inhibition of NFkappaB activation in human MDA-MB-231 cells at 50 uM after 6 hrs by dual luciferase reporter gene assay relative to control. It is filed as cell-based. In a few lines: as §1
For series [7], the species on record is Homo sapiens. As to the kind of experiment: Inhibition of NFkappaB activation in human SKBR3 cells at 50 uM after 6 hrs by dual luciferase reporter gene assay relative to control. The class given is cell-based. In a few lines:
as §1

Series [8] in a line: Cytotoxicity against human MDA-MB-231 cells assessed as cell viability at 50 uM after 6 hrs by CellTiter Glo luminescent assay relative to control. The class given is cell-based. Particulars: read-out: Activity. In a few lines: (§2)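 Cells seeded at 5 x 10^3 per well and exposed for 6 h to the compound (10, 25, 50 or 100 µM) or to DMSO vehicle. Viability was read as intracellular ATP by CellTiter Glo luminescence.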

The nature of series [9]: Cytotoxicity against human EJM cells assessed as cell viability at 100 uM after 6 hrs by CellTiter Glo luminescent assay relative to control. It is filed as cell-based. Conditions: read-out: Activity. The procedure, abridged: as §2
A short description of series [10]: Cytotoxicity against human SKBR3 cells assessed as cell viability at 50 uM after 6 hrs by CellTiter Glo luminescent assay relative to control. It is filed as cell-based, SK-BR-3. Conditions: read-out: Activity. The procedure, abridged: as §2
Series [11] concerns MDA-MB-231. The series is described as follows: Inhibition of NFkappaB activation in human MDA-MB-231 cells at 1 uM after 6 hrs by dual luciferase reporter gene assay relative to control. It is filed as cell-based.
The species entered for series [12] is Homo sapiens. As to the kind of experiment: Inhibition of NFkappaB activation in human SKBR3 cells at 1 uM after 6 hrs by dual luciferase reporter gene assay relative to control. It is filed as cell-based.
A short description of series [13]: Cytotoxicity against human MDA-MB-231 cells assessed as cell viability at 1 uM after 6 hrs by CellTiter Glo luminescent assay relative to control. It is filed as cell-based. Conditions: read-out: Activity.
A short description of series [14]: Cytotoxicity against human EJM cells assessed as cell viability at 1 uM after 6 hrs by CellTiter Glo luminescent assay relative to control. Conditions: read-out: Activity. It is filed as cell-based.
A short description of series [15]: Cytotoxicity against human SKBR3 cells assessed as cell viability at 1 uM after 6 hrs by CellTiter Glo luminescent assay relative to control. Particulars: read-out: Activity. The class given is cell-based, SK-BR-3.

Bounds are passed on as bounds.

For `Cc1nn(C(=O)C2CC2)c(N)c1-c1ccc(Cl)c(Cl)c1`, the IC50 in series [1] is above 100 µM; in [2], above 100 µM; in series [3], 24.3 µM; in series [4], above 100 µM. The figures for the inhibition (in series [5]; in the series on MDA-MB-231 [6]; in the series listed under Homo sapiens [7]) were 68.9%, 5.8% and 3.66%, respectively. Besides, the viability at 6 h, 50 µM in [8] and in series [10] was at least 80% throughout. In addition, the viability at 6 h, 100 µM in series [9] was at least 80%.

Take `COCCOc1cnc(N)nc1-c1c[nH]c2ccc(C#CC(C)(C)O)cc12`: the IC50 in series [1] was above 100 µM; in series [2], above 100 µM; in series [3], 0.07 µM; in [4], above 100 µM. In addition, the inhibition in the series with MDA-MB-231 [11] came to 7.1%; in the series listed under Homo sapiens [12] it was 2.3%. Also, the viability at 6 h, 1 µM in [13], in series [14] and in series [15] was at least 80% each time.
